Source: PubChem
NR2E3 ag-1 = agonists of human NR2E3 nuclear receptor; hit rate 0.35% among 360,000; inhibition of corepressor binding, % at 3.98 µM; CHO-S Gal4-NCOR/VP16-NR2E3 two-hybrid, luciferase; AID 602229;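 active = inhibition above the mean of all tested compounds plus 3 SD, cut at about 70% in these data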;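 note: 0% = DMSO with NR2E3 transfected cells and 100% = cells lacking NR2E3 construct; higher means lower luciferase signal from less NR2E3 corepressor binding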
VLA-4 inh = inhibition in a human VLA-4 binding assay; P13612; VLA-4 expressing cells, ligand binding flow cytometry; inhibition, % (about 7 µM as worked out from the volumes in the protocol); hit rate 0.2% among 330,000; AID 2557; in the data active = inhibition above about 50%
NR1D1 modulator = Rev-erb alpha (human) modulation | P20393 | Rev-erbα–FITC-DNA binding, fluorescence polarization, 90 min | activity, % at 10 µM | hit rate 0.79% among 370,000;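 active = activity above about 14%, limit read from the data; passing the limit was not always enough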;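 note: 0% = DMSO wells with 35 nM protein and 100% = DMSO wells with 750 nM protein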
NR2E3 ag-2 = activates human photoreceptor nuclear receptor NR2E3. Q9Y5X4. GST-NR2E3/biotin-RetCOR TR-FRET, 1536-well. inhibition of corepressor binding, % at 4.78 µM. hit rate 0.12% among 320,000;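 active = percent inhibition above the cutoff of mean plus 3 SD of all tested compounds, set per screening campaign, cut at about 20% in these data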;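 note: 0% = DMSO wells and 100% = biotin wells as full block of FRET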
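Material: NR2E3–RetCOR corepressor complex / Amount: 1.35 nM GST-NR2E3 / Medium: Tris pH 7.5 / Compound: single nominal compound dose of 4.8 µM / Incubation: 5 h at 4 °C / Technique: TR-FRET, Eu(K)-anti-GST donor, streptavidin-D2 acceptor, ex 340, em 617/671 nm / Read-out basis: percent loss of FRET ratio relative to control wells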
PG9 Ab binder = binds the HIV-1 gp120 antibody PG9. AID 624416. inhibition, % at 6.7 µM. hit rate 0.43% among 360,000. TR-FRET gp120-PG9 antibody binding; in the data active = inhibition above about 8.5%
PG9 bind confirm = confirmation of small molecules binding HIV-1 gp120 antibody PG9; shares compounds with PG9 Ab binder; TR-FRET PG9 antibody binding, biochemical; hit rate 90% among 1,500; inhibition, % at 6.7 µM; in the data active = inhibition above about 9%
PGV04 counter = PGV04 control antibody binding, counter-screen. inhibition, % at 6.7 µM. hit rate 95% among 1,500. shares compounds with PG9 Ab binder. TR-FRET PGV04 antibody-gp120 binding, biochemical; in the data active = inhibition above about 9.5%
NR1D1 mod conf = confirmation of modulators of human Rev-erb alpha DNA binding; activation, % at 25 µM; hit rate 61% among 3,000; AID 1259319; Rev-erb alpha FITC-DNA binding, fluorescence polarization, 90 min; shares compounds with NR1D1 modulator;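 active = activation at or above a set limit, or at least 3 SD above the negative control mean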;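 note: 0% = 35 nM protein with DMSO and 100% = 750 nM protein high control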
RORg DNA counter = affects RORgamma DNA binding in a Rev-erb alpha counter-screen | shares compounds with NR1D1 modulator | purified RORgamma protein-FITC-DNA binding, fluorescence polarization | IC50, µM | hit rate 8% among 910 | AID 1259320;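 active = Compounds whose fitted half-maximal concentration for disrupting protein-DNA binding is below 10 micromolar; the record names Rev-erb in its text, so the target is in doubt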
Numbers without * were called inactive; i = inactive; nt = no result shown. Only some compounds are listed: those with a hit (about 1.6% of all), similar ones and a draw of the others.

SMILES	NR2E3 ag-1	VLA-4 inh	NR1D1 modulator	NR2E3 ag-2	PG9 Ab binder	PG9 bind confirm	PGV04 counter	NR1D1 mod conf	others
CC(=O)Nc1cccc(NC(=O)CSc2nnc3ccc(-c4ccccn4)nn23)c1	3	-1	0	0	-1	nt	nt	nt
Cn1c(-c2ccc(C=O)s2)nc2c3ccccc3c3ccccc3c21	-52	-50	135*	-2	8.9*	6	8	114*
O=C(CN1CCCCC1)Nc1c2c(nc3ccccc13)N(c1ccccc1)CC2	6	-3	109*	-11	48*	72*	79*	75*	RORg DNA counter=>40
CCN(C1CCCCC1)S(=O)(=O)c1ccc(S(=O)(=O)NCCc2ccncc2)cc1	9	-2	0	0	-2	nt	nt	nt
COc1ccc(-c2nc(C)ncc2-c2ccccc2)c(O)c1	-3	4	4	0	-2	nt	nt	nt
N#Cc1c(N)nc2c3c(sc(=N)c2c1N)NC(=O)CC3c1c(F)cccc1Cl (stereo not drawn)	-10	-19	58*	2	17*	22*	30*	62*	RORg DNA counter=2.9*
COc1ccc(C(=O)Cn2cnc3ccc(Cl)cc3c2=O)cc1F	-21	10	33*	-1	21*	36*	48*	32*	RORg DNA counter=i
Cc1ccc(C2/C(=C(\O)c3ccc4c(c3)OCCO4)C(=O)C(=O)N2Cc2cccnc2)cc1 (stereo not drawn)	-10	13	10	9	27*	38*	47*	nt
COC(=O)[C@]12C[C@H](CC(=O)NCc3ccccc3)C(=O)N(CCc3ccc(OC)c(OC)c3)C1=C[C@H](C1CCCC1)O[C@@H]2C	nt	nt	4	nt	nt	nt	nt	nt
C[C@@H]1CCC[C@]2(O[C@H](CCO)C[C@H](O)[C@H]2O)O1	-9	-7	-4	-1	13*	-3	-2	nt
c1ccc2c(-c3ccc(OCCN4CCCCC4)cc3)c(-c3ccsc3)sc2c1	4	20	8	nt	-1	nt	nt	nt
COc1ccc(C(=O)Nc2scc(-c3ccc(Cl)cc3Cl)c2C(N)=O)cc1	-75	4	62*	1	9.8*	7	19*	56*	RORg DNA counter=>40
O=C(CSc1nnc(-c2ccc3c(c2)OCO3)n1-c1ccccc1)c1ccc(Cl)cc1	-12	8	4	3	-2	nt	nt	nt
Cc1ccc(S(=O)(=O)N2CCC(c3nc4ccccc4o3)CC2)s1	nt	nt	-6	nt	nt	nt	nt	nt
CN(C(=O)COc1ccc(Cl)cc1Cl)c1nnc(C23CC4CC(CC(C4)C2)C3)s1	-73	19	-3	1	-1	nt	nt	nt
CCCCNC(=O)c1nc(C2CCN(S(=O)(=O)c3c(F)cccc3F)CC2)oc1-c1cccc(C(F)(F)F)c1	-2	nt	-1	nt	0	nt	nt	nt
COc1ccc(NC(=O)NNC(=O)COc2ccc3cc(Br)ccc3c2)c(OC)c1	-28	-11	118*	-23	61*	63*	74*	111*	RORg DNA counter=>40
Cc1cc(OCC(=O)Nc2cccnc2)c2c(C)c(C)c(=O)oc2c1	-2	8	19*	-57	15*	14*	16*	0
Cc1cccc2cc(C#N)c(SCC(=O)Nc3ccccc3N3CCOCC3)nc12	-15	-24	48*	5	17*	17*	39*	44*	RORg DNA counter=>40
O=c1c(S(=O)(=O)c2ccc(Cl)cc2)cn(Cc2cccc(F)c2)c2ccc(F)cc12	30	18	-4	-3	2	nt	nt	nt
Cc1cc(NC(=O)CSc2nc3c(C)cccc3cc2C#N)no1	-27	-1	83*	-38	27*	43*	72*	53*	RORg DNA counter=>40
CCOc1ccc(S(=O)(=O)Nc2nc3ccccc3nc2-n2ccc(=NC(=O)c3ccccc3C)cc2)cc1	-2	-1	39*	-1	40*	32*	65*	59*	RORg DNA counter=>40
COc1ccccc1NC(=O)c1sc2ncn(Cc3cccc4ccccc34)c(=O)c2c1C	-26	5	117*	0	13*	11*	24*	49*	RORg DNA counter=i
O=C(OCC(=O)N1CCCCCC1)c1ccc[nH]c1=O	-2	3	4	nt	-1	nt	nt	nt
CSc1nc(C)cc(C)c1C#N	-8	1	-2	0	-2	nt	nt	nt
